Source: ChEMBL document CHEMBL1122039, “Design of more potent and selective antagonists of the antidiuretic responses to arginine-vasopressin devoid of antidiuretic agonism” (J Med Chem, 1982)
Numbered stars: 1 amine (or outer) side, 2 acyl side, 3 side chain; on linkers, the order of the positions; unused ones are H or OH. Bridge positions count the residues as written; N and C are the ends. Peptide text beside a SMILES is read from it. X1 = O=C(CC1(S[*:2])CCCCC1)[*:1]

Columns and labels:
Rattus norvegicus [1] = organism: Rattus norvegicus; experiment: Effective dose required for anti-oxytocic activity in rat uterus; type: functional
Rattus norvegicus [2] = organism: Rattus norvegicus; experiment: In vitro anti-oxytocic activity in rat uterus (0.5 mM Mg2+); type: functional; conditions: read-out: pA2 (converted)
[3] = Selectivity ratio for anti-vasopressor potency to antidiuretic potency; type: functional, Urine
[4] = Selectivity ratio for antioxyticic potency to antidiuretic potency; type: functional, Urine
Rattus norvegicus [5] = experiment: In vivo anti-oxytocic activity in rat uterus; type: functional, organism-based; conditions: read-out: pA2 (converted)
Rattus norvegicus [6] = organism: Rattus norvegicus; experiment: In vitro anti-oxytocic activity in rat uterus (no Mg2+); type: functional; conditions: read-out: pA2 (converted)
[7] = ED ratio (anti-vasopressor ED/antiantidiuretic ED) of the compound; type: functional, Urine
Rattus norvegicus [8] = organism: Rattus norvegicus; experiment: Antivasopressor activity in rats.; type: functional, organism-based; conditions: read-out: pA2 (converted)
Summary of the method: (§1)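 Intravenous vasopressor assay in phenoxybenzamine-treated rats under urethane anesthesia, with the USP posterior pituitary standard as agonist. Antagonist given at a high and a low dose.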

[9] = ED ratio (anti-oxytocic ED/antiantidiuretic ED) of the compound; type: functional, Urine
Rattus norvegicus [10] = organism: Rattus norvegicus; experiment: Antiantidiuretic activity in rats.; type: functional, organism-based; conditions: Urine, read-out: pA2 (converted)
Summary of the method: (§2)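 Antidiuretic assay in rats under ethanol anesthesia. Antagonist given at two doses, a high and a low one. The USP posterior pituitary standard was injected 20 min later, or 10 min later for non-agonist analogues.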

Rattus norvegicus [11] = organism: Rattus norvegicus; experiment: Effective dose required for anti-vasopressor activity in phenoxybenzamine-treated rats under urethane anesthesia; type: functional; summary of the method: as §1
Rattus norvegicus [12] = organism: Rattus norvegicus; experiment: Effective dose required for antiantidiuretic activity in rats.; type: functional, Urine; summary of the method: as §2

`CC(C)[C@@H]1NC(=O)[C@H](Cc2ccccc2)NC(=O)[C@@H](Cc2ccc(O)cc2)NC(=O)CC2(CCCCC2)SSC[C@@H](C(=O)N2CCC[C@H]2C(=O)N[C@@H](CCCN=C(N)N)C(=O)NCC(N)=O)NC(=O)[C@H](CC(N)=O)NC1=O` showed an Effective dose (Rattus norvegicus [1]) of 6.9 nM/kg, a Kb (Rattus norvegicus [2]) of 16.6 nM and a Selectivity [3] of 1. It also gave a Selectivity [4] of 1, a Kb (Rattus norvegicus [5]) of 97.7 nM and a Kb (Rattus norvegicus [6]) of 7.76 nM. The ED ratio [7] was 0.13, the Kb (Rattus norvegicus [8]) was 3.89 nM and the ED ratio [9] was 3.1. The Kb (Rattus norvegicus [10]) was 30.9 nM.

With `CC[C@@H](C)[C@H]1NC(=O)CC2(CCCCC2)SSC[C@@H](C(=O)N2CCC[C@H]2C(=O)N[C@@H](CCCN=C(N)N)C(=O)NCC(N)=O)NC(=O)[C@H](CC(N)=O)NC(=O)[C@H](C(C)C)NC(=O)[C@H](Cc2ccccc2)NC1=O` the Effective dose (Rattus norvegicus [11]) was 8.2 nM/kg, the Effective dose (Rattus norvegicus [1]) was 44 nM/kg and the Effective dose (Rattus norvegicus [12]) was 0.7 nM/kg. The Kb (Rattus norvegicus [5]) was 617 nM, the Kb (Rattus norvegicus [6]) was 10.5 nM and the Kb (Rattus norvegicus [8]) was 115 nM. For the same compound, the Kb (Rattus norvegicus [10]) was 10.5 nM.

Work on `CC(C)[C@@H]1NC(=O)[C@H](Cc2ccccc2)NC(=O)[C@@H](Cc2ccccc2)NC(=O)CC2(CCCCC2)SSC[C@@H](C(=O)N2CCC[C@H]2C(=O)N[C@@H](CCCN=C(N)N)C(=O)NCC(N)=O)NC(=O)[C@H](CC(N)=O)NC1=O` yielded an Effective dose (Rattus norvegicus [11]) of 0.58 nM/kg, an Effective dose (Rattus norvegicus [1]) of 8.9 nM/kg and an Effective dose (Rattus norvegicus [12]) of 0.67 nM/kg. It also gave a Kb (Rattus norvegicus [5]) of 120 nM, a Kb (Rattus norvegicus [8]) of 8.71 nM and a Kb (Rattus norvegicus [10]) of 8.51 nM.

For `CC(C)[C@@H]1NC(=O)[C@H](Cc2ccccc2)NC(=O)[C@@H](Cc2ccc(O)cc2)NC(=O)CC2(CCCCC2)SSC[C@@H](C(=O)N2CCC[C@H]2C(=O)N[C@H](CCCN=C(N)N)C(=O)NCC(N)=O)NC(=O)[C@H](CC(N)=O)NC1=O`, the Effective dose (Rattus norvegicus [11]) was 0.6 nM/kg, the Effective dose (Rattus norvegicus [1]) was 8.1 nM/kg and the Kb (Rattus norvegicus [2]) was 16.6 nM. For the same compound, the Effective dose (Rattus norvegicus [12]) was 6.3 nM/kg, the Kb (Rattus norvegicus [5]) was 117 nM and the Kb (Rattus norvegicus [6]) was 10.2 nM. The Kb (Rattus norvegicus [8]) was 8.91 nM and the Kb (Rattus norvegicus [10]) was 93.3 nM.

Work on `CC(C)[C@@H]1NC(=O)[C@H](Cc2ccccc2)NC(=O)[C@@H](CCCN=C(N)N)NC(=O)CC2(CCCCC2)SSC[C@@H](C(=O)N2CCC[C@H]2C(=O)N[C@@H](CCCN=C(N)N)C(=O)NCC(N)=O)NC(=O)[C@H](CC(N)=O)NC1=O` yielded an Effective dose (Rattus norvegicus [11]) of roughly 260 nM/kg, an Effective dose (Rattus norvegicus [12]) greater than 90 nM/kg and a Kb (Rattus norvegicus [6]) greater than 10000 nM. It also gave a Kb (Rattus norvegicus [8]) of 3980 nM and a Kb (Rattus norvegicus [10]) greater than 1260 nM.

`CC(C)[C@@H]1NC(=O)[C@H](Cc2ccccc2)NC(=O)[C@@H](C)NC(=O)CC2(CCCCC2)SSC[C@@H](C(=O)N2CCC[C@H]2C(=O)N[C@@H](CCCN=C(N)N)C(=O)NCC(N)=O)NC(=O)[C@H](CC(N)=O)NC1=O` gave an Effective dose (Rattus norvegicus [11]) of 177 nM/kg, a Kb (Rattus norvegicus [2]) of 9770 nM and a Kb (Rattus norvegicus [6]) of 692 nM. The Kb (Rattus norvegicus [8]) was 1620 nM.

With `CC(C)[C@@H]1NC(=O)[C@H](Cc2ccccc2)NC(=O)[C@@H](C(C)C)NC(=O)CC2(CCCCC2)SSC[C@@H](C(=O)N2CCC[C@H]2C(=O)N[C@@H](CCCN=C(N)N)C(=O)NCC(N)=O)NC(=O)[C@H](CC(N)=O)NC1=O` the Effective dose (Rattus norvegicus [11]) was 27 nM/kg, the Effective dose (Rattus norvegicus [1]) was 220 nM/kg and the Kb (Rattus norvegicus [2]) was 129 nM. It also gave an Effective dose (Rattus norvegicus [12]) of 2.3 nM/kg, a Selectivity [3] of 92 and a Selectivity [4] of 31. The Kb (Rattus norvegicus [5]) was 3240 nM, the Kb (Rattus norvegicus [6]) was 12.6 nM and the ED ratio [7] was 12. The Kb (Rattus norvegicus [8]) was 389 nM, the ED ratio [9] was 96 and the Kb (Rattus norvegicus [10]) was 33.1 nM.

`CC(C)C[C@H]1NC(=O)CC2(CCCCC2)SSC[C@@H](C(=O)N2CCC[C@H]2C(=O)N[C@@H](CCCN=C(N)N)C(=O)NCC(N)=O)NC(=O)[C@H](CC(N)=O)NC(=O)[C@H](C(C)C)NC(=O)[C@H](Cc2ccccc2)NC1=O` showed an Effective dose (Rattus norvegicus [11]) of 26 nM/kg, an Effective dose (Rattus norvegicus [1]) of 61 nM/kg and a Kb (Rattus norvegicus [2]) of 41.7 nM. It also gave an Effective dose (Rattus norvegicus [12]) of 1.2 nM/kg, a Selectivity [3] of 170 and a Selectivity [4] of 16. For the same compound, the Kb (Rattus norvegicus [5]) was 891 nM, the Kb (Rattus norvegicus [6]) was 47.9 nM and the ED ratio [7] was 22. The Kb (Rattus norvegicus [8]) was 355 nM, the ED ratio [9] was 51 and the Kb (Rattus norvegicus [10]) was 16.2 nM.

For `CC(C)[C@@H]1NC(=O)[C@H](Cc2ccccc2)NC(=O)[C@H](Cc2ccc(O)cc2)NC(=O)CC2(CCCCC2)SSC[C@@H](C(=O)N2CCC[C@H]2C(=O)N[C@@H](CCCN=C(N)N)C(=O)NCC(N)=O)NC(=O)[C@H](CC(N)=O)NC1=O`, the Effective dose (Rattus norvegicus [1]) was 26 nM/kg, the Kb (Rattus norvegicus [2]) was 49 nM and the Kb (Rattus norvegicus [5]) was 339 nM. The Kb (Rattus norvegicus [6]) was 45.7 nM and the Kb (Rattus norvegicus [8]) was 10.7 nM.

Work on `CC(C)[C@@H]1NC(=O)[C@H](Cc2ccccc2)NC(=O)CNC(=O)CC2(CCCCC2)SSC[C@@H](C(=O)N2CCC[C@H]2C(=O)N[C@@H](CCCN=C(N)N)C(=O)NCC(N)=O)NC(=O)[C@H](CC(N)=O)NC1=O` (GFVNCPRG-NH2; linker N-5 via X1) yielded a Kb (Rattus norvegicus [2]) greater than 20000 nM and a Kb (Rattus norvegicus [6]) of 2880 nM.
